Test results as given in ChEMBL document CHEMBL1770105, “Discovery and evaluation of pyrazolo[1,5-a]pyrimidines as neuropeptide Y1 receptor antagonists” (Bioorg Med Chem Lett, 2011).

Key:
[1] = biological target: T1, Corticotropin-releasing factor receptor 1 (Homo sapiens, UniProt P34998); experiment: Binding affinity to CRHR
T1 sequence (P34998 whole entry): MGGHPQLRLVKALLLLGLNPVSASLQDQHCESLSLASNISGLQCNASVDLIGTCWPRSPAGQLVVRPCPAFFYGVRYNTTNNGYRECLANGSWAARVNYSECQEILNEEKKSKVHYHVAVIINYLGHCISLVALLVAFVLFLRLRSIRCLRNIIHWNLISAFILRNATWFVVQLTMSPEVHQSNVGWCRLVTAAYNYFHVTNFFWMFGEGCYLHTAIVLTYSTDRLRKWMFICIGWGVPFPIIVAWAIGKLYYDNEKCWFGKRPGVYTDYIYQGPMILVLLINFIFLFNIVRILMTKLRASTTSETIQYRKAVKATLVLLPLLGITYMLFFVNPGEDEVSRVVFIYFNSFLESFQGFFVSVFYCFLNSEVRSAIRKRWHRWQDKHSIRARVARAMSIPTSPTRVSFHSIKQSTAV

[2] = biological target: T2, Neuropeptide Y receptor type 1 (Homo sapiens, UniProt P25929); experiment: Displacement of [125I]-PYY from human recombinant NPY Y1 receptor overexpressed in membrane of Sf9 cells
T2 sequence (P25929 whole entry): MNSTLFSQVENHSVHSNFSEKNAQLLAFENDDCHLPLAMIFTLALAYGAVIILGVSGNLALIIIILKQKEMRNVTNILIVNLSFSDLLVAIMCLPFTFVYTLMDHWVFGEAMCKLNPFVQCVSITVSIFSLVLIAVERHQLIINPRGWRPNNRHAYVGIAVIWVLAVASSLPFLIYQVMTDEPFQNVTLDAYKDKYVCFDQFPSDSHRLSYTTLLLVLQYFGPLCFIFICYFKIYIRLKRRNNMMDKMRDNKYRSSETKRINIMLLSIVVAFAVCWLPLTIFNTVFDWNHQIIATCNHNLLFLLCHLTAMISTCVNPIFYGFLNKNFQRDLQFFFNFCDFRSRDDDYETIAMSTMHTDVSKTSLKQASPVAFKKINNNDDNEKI
Outline: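 Human Y1 receptor: 125I-PYY displacement on Sf9 membranes overexpressing recombinant hY1R. Ki values are single determinations run in triplicate.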

[3] = tested on: Rattus norvegicus; experiment: Antihypertensive activity in Sprague-Dawley rat assessed as inhibition of NPY-induced increase in arterial pressure at 3 mg/kg, iv; format: functional; details: Artery
Outline: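 Overnight-fasted SD rats anesthetized with inactin (100 mg/kg ip), tracheal and femoral arterial/venous cannulae, on a heated pad. Arterial pressure and heart rate recorded every 5 s. NPY given as iv bolus every 15 min. After the third NPY bolus, compound given iv at 3 mg/kg in saline (1 mL/kg), followed by three further NPY injections.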

[4] = Fraction unbound in Sprague-Dawley rat plasma at 1 mg/kg, iv and 3 mg/kg, po; format: ADME, organism-based
[5] = biological target: T2, Neuropeptide Y receptor type 1; experiment: Antagonist activity at NPY Y1 receptor in human SK-N-MC cells assessed as inhibition of NPY-induced calcium mobilization by FLIPR assay; format: functional, cell-based
Outline: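 SK-N-MC neuroblastoma cells plated at 25,000/well 4 days ahead, loaded with Fluo-3 for 1 h in 5% CO2, washed and resuspended in assay buffer (5 mM KCl, 115 mM NaCl, 0.96 mM NaH2PO4, 1 mM MgSO4, 2 mM CaCl2, 5 mM D-glucose) containing test compound.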

[6] = Plasma clearance in Sprague-Dawley rat at 1 mg/kg, iv and 3 mg/kg, po; format: ADME, organism-based
Outline: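 Overnight-fasted, jugular-vein-cannulated SD rats (water ad libitum) dosed by oral gavage (3 mg/kg in 0.5% methyl cellulose, 2 mL/kg, n = 2) or iv via the jugular vein (1.0 mg/kg in 50% PEG, 1 mL/kg, n = 2).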

[7] = tested on: Rattus norvegicus; experiment: Unbound plasma clearance in Sprague-Dawley rat 1 mg/kg, iv and 3 mg/kg, po; format: ADME, organism-based; details: in vivo
[8] = Ratio of fraction unbound drug level in brain to plasma in Mdr1a/1b knockout mouse to FVB mouse at 5 mg.kg, sc after 0.5 hrs; format: ADME, organism-based
Outline: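 Brain and plasma levels measured in Mdr1a/1b knockout and wild-type FVB mice 0.5 h after a 5 mg/kg sc dose. Brain/plasma ratios calculated from unbound fractions, measured by equilibrium dialysis of brain homogenate and plasma. Result expressed as knockout B/P over FVB B/P.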

Structure (SMILES)	Ki [2]	Knockout-to-FVB ratio of unbound brain/plasma ratio [8]	also measured
Cc1cc(C)c(-c2c(C)nn3c(NCCN)cc(C)nc23)c(C)c1	2300 nM	–	Ki [1]: > 10000 nM
CCOc1cc(Cl)c(-c2c(C)nn3c(NCCNC4CCOCC4)cc(C)nc23)c(Cl)c1	3 nM	–	inhibition in vivo at 3 mg/kg [3]: 47%; fraction unbound [4]: 0.029; IC50 [5]: 15 nM; clearance [6]: 28 mL/min/kg; CL [7]: 996 mL/min/kg
COc1cc(Cl)c(-c2c(C)nn3c(NCCNCC(F)F)cc(C)nc23)c(Cl)c1	383 nM	2	–
COc1cc(Cl)c(-c2c(C)nn3c(NCC(C)NC4CCOCC4)cc(C)nc23)c(Cl)c1 (racemic)	5 nM	10	–

The remaining compounds from weak to strong by Ki [2], led by results:

Ki [2]	Knockout-to-FVB ratio of unbound brain/plasma ratio [8]	Structure (SMILES)	also measured
141 nM	4	COc1cc(Cl)c(-c2c(C)nn3c(NCC(C)(C)NC4CCOCC4)cc(C)nc23)c(Cl)c1	–
7 nM	–	Cc1cc(NCCNC2CCOCC2)n2nc(C)c(-c3c(Cl)cccc3Cl)c2n1	–
5 nM	8	COc1cc(Cl)c(-c2c(C)nn3c(NCCNC4CCCCC4F)cc(C)nc23)c(Cl)c1 (mixture of isomers)	–
